Laboratory results published in publication PMC4306527 (Journal of medicinal chemistry, 2014).
“And” between values parts separate entries of the source, which are not always exact repeats. Equal entries are not always repeated.

Assays:
rats [1] = settings: sc, data published previously; cited from earlier work
hCB2 receptor = hCB2 receptor (Homo sapiens, UniProt P34972); test: Radioligand competition binding, human CB2 in HEK293 membranes, [3H]CP-55,940
mCB2 receptor = mCB2 receptor (Mus musculus, UniProt P47936); test: Radioligand competition binding, mouse CB2 in HEK293 membranes, [3H]CP-55,940
[2] = target: rCB1 receptor (rat brain membranes) (Rattus norvegicus, UniProt P20272); test: Radioligand competition binding, rat brain CB1, [3H]CP-55,940
rats [3] = test: Hypothermia testing in rats; format: in vivo, rat
In short: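 Female Sprague–Dawley rats (250–350 g, n = 6/group), reused with ≥5 days between sessions. Test compound was dissolved in 20% ethanol/20% alkamuls/60% saline, then diluted with saline. Temperature was taken by a thermistor probe at 6 cm depth in minimally restrained, isolated rats. Two baselines 15 min apart; injected after the second; read every 30 min to 3 h, then hourly to 6 h. ED50 = dose lowering temperature 3 °C.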

male CD-1 mice = test: Tail-flick withdrawal; format: in vivo, mouse; settings: 0.3 and 1.0 mg/kg ip, descending phase 180 and 360 min
mouse plasma esterases = test: In vitro plasma stability toward mouse plasma esterases; format: in vitro ADME; settings: 200 μM in mouse plasma, 37 °C; Stable = no observable hydrolysis within 5 h
In short: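 Test compound at 200 μM in mouse plasma, incubated at 37 °C with 100 rpm shaking. Samples taken at various time points were diluted 1:4 in acetonitrile and centrifuged to remove protein. Supernatant was analysed by HPLC on a C18 column. Half-life came from an exponential decay fit.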

mCB2 receptor, sequence (P47936 whole entry): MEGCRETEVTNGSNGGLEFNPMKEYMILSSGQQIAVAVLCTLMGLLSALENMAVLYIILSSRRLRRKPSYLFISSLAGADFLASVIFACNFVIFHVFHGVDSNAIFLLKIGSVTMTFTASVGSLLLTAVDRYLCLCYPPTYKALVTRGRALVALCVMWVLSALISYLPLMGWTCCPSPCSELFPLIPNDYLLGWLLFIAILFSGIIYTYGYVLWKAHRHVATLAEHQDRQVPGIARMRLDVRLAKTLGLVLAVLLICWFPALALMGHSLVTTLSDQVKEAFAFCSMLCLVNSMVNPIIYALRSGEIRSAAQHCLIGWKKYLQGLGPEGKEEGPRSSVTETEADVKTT
rCB1 receptor (rat brain membranes), sequence (P20272 whole entry): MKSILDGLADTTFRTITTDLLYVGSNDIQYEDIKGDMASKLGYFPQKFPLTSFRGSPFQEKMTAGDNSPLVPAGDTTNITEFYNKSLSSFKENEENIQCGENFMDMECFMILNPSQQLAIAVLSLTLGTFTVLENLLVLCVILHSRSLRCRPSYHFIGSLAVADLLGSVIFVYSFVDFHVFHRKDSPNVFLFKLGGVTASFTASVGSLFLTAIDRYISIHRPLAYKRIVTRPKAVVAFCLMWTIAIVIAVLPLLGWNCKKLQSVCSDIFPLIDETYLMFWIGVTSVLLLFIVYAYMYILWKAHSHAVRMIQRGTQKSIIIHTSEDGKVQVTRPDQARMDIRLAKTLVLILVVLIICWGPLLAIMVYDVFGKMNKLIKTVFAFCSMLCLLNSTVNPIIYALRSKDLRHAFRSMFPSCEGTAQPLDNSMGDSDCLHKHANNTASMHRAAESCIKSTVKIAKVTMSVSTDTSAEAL
hCB2 receptor, sequence (P34972 whole entry): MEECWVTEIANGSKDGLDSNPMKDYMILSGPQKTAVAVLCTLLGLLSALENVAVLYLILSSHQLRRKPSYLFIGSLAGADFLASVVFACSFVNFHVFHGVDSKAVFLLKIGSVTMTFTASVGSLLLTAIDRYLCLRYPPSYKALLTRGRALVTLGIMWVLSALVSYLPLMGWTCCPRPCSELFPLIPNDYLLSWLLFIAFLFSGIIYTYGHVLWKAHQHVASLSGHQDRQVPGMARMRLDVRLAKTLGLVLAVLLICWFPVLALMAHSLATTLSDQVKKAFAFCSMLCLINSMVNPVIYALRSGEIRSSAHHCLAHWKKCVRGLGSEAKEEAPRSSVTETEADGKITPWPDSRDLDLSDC

## CCCCCCC(C)(C)c1cc(O)c2c(c1)OC(C)(C)[C@@H]1CC=C(C)C[C@@H]21 [(−)-Δ^8-THC-DMH, (−)-Δ^8-THC-dimethylheptyl]
Rats [1]
  ED50 (dose required to reduce temperature by 3 °C): 0.29 mg/kg

## CCOC(=O)C(C)(C)c1cc(O)c2c(c1)OC(C)(C)[C@@H]1CC=C(C)C[C@@H]21 [Compound 8b, 2-[(6aR,10aR)-6a,7,10,10a-Tetrahydro-1-hydroxy-6,6,9-trimethyl-6H-dibenzo[b,d]pyran-3-yl]-2-methyl-propanoic Acid Ethyl Ester]
hCB2 receptor
  fold higher binding affinity for hCB2 compared to (−)-Δ^8-THC: 24 fold
mCB2 receptor
  fold higher binding affinity for mCB2 compared to (−)-Δ^8-THC: 78 fold

## CC1=CC[C@@H]2[C@@H](C1)c1c(O)cc(C(C)(C)C(=O)OCCCCn3ccnc3)cc1OC2(C)C [Compound 9d, 2-[(6aR,10aR)-6a,7,10,10a-Tetrahydro-1-hydroxy-6,6,9-trimethyl-6H-dibenzo[b,d]pyran-3-yl]-2-methyl-propanoic Acid 4-(1H-Imidazol-1-yl)butyl Ester]
[2]
  fold reduction of CB1 affinity relative to 10b: ~ 8 fold

## CC1=CC[C@@H]2[C@@H](C1)c1c(O)cc(C(C)(C)C(=O)OCCCC#N)cc1OC2(C)C [Compound 10a, 2-[(6aR,10aR)-6a,7,10,10a-Tetrahydro-1-hydroxy-6,6,9-trimethyl-6H-dibenzo[b,d]pyran-3-yl]-2-methyl-propanoic Acid 3-Cyano-propyl Ester]
Rats [3]; 0.1 mg/kg sc, from average baseline of 37.8 ± 0.1 °C
  reduction of body temperature: 4.5 ± 0.5 °C
Rats [3]; hypothermia
  fold more potent than (−)-Δ^8-THC-DMH and/or 2b: 8–10 fold and 10 fold
Male CD-1 mice
  offset of the analgesia effect compared to 2b: significantly faster

## CCCCCNC(=O)C(C)(C)c1cc(O)c2c(c1)OC(C)(C)[C@@H]1CC=C(C)C[C@@H]21 [Compound 18, 2-[(6aR,10aR)-6a,7,10,10a-Tetrahydro-1-hydroxy-6,6,9-trimethyl-6H-dibenzo[b,d]pyran-3-yl]-2-methyl-N-pentylpropanamide]
Mouse plasma esterases
  mouse plasma t1/2: Stable ^e
